# Reference: ChEMBL document CHEMBL1821673, “Development of β-amino alcohol derivatives that inhibit Toll-like receptor 4 mediated inflammatory response as potential antiseptics” (J Med Chem, 2011)
# The source made the active and inactive calls. The calls are words filed in the database; no cut-off is given here.
# Columns and labels:
# [1] = biological target: T1, Toll-like receptor 4 (Homo sapiens, UniProt O00206); test: Inhibition of LPS-induced TLR4 activation in human whole blood assessed as reduction in plasma IL-6 level at 250 uM preincubated for 5 to 10 mins
# T1 sequence (O00206 whole entry): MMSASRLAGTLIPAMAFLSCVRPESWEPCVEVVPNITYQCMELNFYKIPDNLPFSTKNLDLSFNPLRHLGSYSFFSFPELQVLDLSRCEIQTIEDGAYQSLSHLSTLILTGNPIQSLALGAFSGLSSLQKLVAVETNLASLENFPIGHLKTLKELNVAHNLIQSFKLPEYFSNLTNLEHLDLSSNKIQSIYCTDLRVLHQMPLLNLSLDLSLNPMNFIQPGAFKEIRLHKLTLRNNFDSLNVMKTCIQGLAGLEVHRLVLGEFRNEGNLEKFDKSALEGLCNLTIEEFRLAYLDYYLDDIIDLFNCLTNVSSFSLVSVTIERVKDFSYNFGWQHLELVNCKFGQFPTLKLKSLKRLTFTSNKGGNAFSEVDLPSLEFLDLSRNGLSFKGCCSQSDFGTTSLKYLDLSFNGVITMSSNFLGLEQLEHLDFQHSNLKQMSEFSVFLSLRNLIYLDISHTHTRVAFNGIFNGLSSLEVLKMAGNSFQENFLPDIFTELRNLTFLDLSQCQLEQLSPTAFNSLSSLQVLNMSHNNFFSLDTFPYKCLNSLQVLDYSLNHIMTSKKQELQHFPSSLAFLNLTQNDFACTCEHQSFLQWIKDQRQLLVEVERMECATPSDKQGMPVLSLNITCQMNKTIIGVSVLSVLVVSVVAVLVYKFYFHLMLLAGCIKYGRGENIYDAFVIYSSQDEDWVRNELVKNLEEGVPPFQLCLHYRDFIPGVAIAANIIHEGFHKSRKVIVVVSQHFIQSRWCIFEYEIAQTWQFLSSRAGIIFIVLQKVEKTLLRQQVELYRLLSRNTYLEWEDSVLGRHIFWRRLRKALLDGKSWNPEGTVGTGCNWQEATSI
# Summary of the method: (§1)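 Fresh human blood anticoagulated with lepirudin, preincubated with compound 5–10 min at 37 °C, then stimulated with 100 ng/mL ultrapure E. coli 0111:B4 LPS, rotating 2 h at 37 °C. Stopped with EDTA 10 mM final; plasma TNF-α, IL-8 and IL-6 measured by singleplex Bio-plex, expressed as % of LPS without inhibitor. n = 3 or 9, paired two-sided t-test.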
# [2] = biological target: T1, Toll-like receptor 4; test: Inhibition of LPS-induced TLR4 activation in human whole blood assessed as inhibition of IL-6 release at 500 uM preincubated for 5 to 10 mins; summary of the method: as §1
# [3] = biological target: T1, Toll-like receptor 4; test: Inhibition of LPS-induced TLR4 activation in human whole blood assessed as inhibition of IL-8 release preincubated for 5 to 10 mins; summary of the method: as §1
# [4] = biological target: T1, Toll-like receptor 4; test: Inhibition of LPS-induced TLR4 activation in human whole blood assessed as inhibition of TNFalpha release preincubated for 5 to 10 mins; summary of the method: as §1
# [5] = biological target: Calcium/calmodulin-dependent protein kinase type 1 (Homo sapiens) (UniProt Q14012); test: Inhibition of CAMK1 at 28 uM by luciferase fragment complementation assay
# Chain of Calcium/calmodulin-dependent protein kinase type 1 (Homo sapiens) (Q14012 whole entry, looked up, the tested form may be a part): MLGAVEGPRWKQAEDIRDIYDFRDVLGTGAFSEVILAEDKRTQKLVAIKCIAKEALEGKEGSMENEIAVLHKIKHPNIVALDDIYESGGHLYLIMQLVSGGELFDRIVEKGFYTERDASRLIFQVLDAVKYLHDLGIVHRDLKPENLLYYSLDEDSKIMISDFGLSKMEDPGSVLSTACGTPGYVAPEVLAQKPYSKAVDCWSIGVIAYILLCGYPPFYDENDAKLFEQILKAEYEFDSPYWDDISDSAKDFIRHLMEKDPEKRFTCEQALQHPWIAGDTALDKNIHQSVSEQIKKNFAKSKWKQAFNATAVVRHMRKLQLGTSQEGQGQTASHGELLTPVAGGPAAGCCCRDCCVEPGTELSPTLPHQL
# [6] = biological target: Serine/threonine-protein kinase PLK4 (Homo sapiens) (UniProt O00444); test: Inhibition of PLK4 at 28 uM by luciferase fragment complementation assay
# Chain of Serine/threonine-protein kinase PLK4 (Homo sapiens) (O00444 whole entry, the tested form may be a part): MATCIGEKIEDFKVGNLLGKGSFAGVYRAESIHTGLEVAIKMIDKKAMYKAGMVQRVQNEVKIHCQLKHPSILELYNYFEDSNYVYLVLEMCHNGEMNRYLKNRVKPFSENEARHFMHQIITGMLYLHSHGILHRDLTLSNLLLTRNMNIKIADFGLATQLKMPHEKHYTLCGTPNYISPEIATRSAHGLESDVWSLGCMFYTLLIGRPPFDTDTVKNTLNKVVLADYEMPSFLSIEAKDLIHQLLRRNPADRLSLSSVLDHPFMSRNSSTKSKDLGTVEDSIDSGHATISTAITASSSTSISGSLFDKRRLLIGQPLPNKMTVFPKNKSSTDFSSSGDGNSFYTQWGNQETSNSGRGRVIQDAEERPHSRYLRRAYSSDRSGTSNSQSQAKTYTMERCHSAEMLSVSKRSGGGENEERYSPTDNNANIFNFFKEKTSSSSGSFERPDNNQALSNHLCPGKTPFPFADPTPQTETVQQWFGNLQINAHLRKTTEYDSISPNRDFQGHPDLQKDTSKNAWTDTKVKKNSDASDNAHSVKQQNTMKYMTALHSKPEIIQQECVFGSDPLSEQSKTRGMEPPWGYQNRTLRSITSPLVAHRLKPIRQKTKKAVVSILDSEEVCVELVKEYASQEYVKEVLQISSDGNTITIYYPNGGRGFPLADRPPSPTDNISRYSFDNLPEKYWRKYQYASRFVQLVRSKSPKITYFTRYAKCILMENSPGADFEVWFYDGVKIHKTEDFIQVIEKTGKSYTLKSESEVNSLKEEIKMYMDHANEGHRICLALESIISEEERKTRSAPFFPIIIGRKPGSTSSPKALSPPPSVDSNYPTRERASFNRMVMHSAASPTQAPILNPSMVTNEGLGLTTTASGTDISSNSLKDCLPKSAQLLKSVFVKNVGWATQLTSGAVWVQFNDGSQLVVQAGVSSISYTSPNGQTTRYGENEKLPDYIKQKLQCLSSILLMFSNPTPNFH
# [7] = biological target: Hepatocyte growth factor receptor (Homo sapiens) (UniProt P08581); test: Inhibition of MET at 28 uM by luciferase fragment complementation assay
# Chain of Hepatocyte growth factor receptor (Homo sapiens) (P08581 whole entry, the tested form may be a part): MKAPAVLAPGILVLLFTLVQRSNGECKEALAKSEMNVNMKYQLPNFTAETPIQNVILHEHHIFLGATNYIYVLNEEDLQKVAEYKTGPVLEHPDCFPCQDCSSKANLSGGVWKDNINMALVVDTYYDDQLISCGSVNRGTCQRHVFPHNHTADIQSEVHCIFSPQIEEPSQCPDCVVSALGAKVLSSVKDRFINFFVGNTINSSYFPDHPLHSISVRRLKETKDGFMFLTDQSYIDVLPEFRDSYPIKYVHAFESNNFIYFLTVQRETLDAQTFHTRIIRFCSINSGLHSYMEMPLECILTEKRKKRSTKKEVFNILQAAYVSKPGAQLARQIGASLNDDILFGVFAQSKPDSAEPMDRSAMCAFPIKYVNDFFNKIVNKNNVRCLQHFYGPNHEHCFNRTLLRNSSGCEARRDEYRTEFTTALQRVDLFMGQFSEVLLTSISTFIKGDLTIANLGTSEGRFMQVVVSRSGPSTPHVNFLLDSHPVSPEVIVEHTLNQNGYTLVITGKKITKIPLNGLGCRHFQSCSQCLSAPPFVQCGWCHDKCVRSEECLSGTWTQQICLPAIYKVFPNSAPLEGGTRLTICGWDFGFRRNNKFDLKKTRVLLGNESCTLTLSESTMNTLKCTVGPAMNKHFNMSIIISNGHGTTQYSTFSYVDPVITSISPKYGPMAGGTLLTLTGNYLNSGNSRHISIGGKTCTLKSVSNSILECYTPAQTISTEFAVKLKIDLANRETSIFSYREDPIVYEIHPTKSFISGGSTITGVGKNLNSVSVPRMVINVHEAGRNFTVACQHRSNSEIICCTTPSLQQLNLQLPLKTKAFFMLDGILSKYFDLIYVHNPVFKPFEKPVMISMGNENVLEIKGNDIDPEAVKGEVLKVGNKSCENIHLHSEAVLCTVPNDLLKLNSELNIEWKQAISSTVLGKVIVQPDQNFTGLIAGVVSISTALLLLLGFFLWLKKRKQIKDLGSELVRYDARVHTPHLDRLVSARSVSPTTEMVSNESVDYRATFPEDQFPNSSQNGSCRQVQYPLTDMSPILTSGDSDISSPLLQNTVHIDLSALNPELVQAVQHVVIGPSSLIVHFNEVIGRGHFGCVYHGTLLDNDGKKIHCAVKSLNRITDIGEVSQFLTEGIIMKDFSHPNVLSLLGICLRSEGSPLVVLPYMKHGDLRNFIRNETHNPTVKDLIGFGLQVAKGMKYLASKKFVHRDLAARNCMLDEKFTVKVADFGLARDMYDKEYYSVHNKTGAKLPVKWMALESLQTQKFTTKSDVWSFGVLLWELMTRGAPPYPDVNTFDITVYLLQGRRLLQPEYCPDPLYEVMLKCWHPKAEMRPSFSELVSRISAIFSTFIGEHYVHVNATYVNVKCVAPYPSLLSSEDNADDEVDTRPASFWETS
# [8] = Octanol/water distribution coefficient, log D of the compound at pH 7.4; type: physicochemical
# Summary of the method: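 Octanol/water distribution measured at pH 7.4.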
# [9] = biological target: T1, Toll-like receptor 4; test: Inhibition of LPS-induced TLR4 activation in human whole blood assessed as reduction in plasma TNFalpha level at 250 uM preincubated for 5 to 10 mins; summary of the method: as §1
# [10] = biological target: Glycogen synthase kinase-3 alpha (Homo sapiens) (UniProt P49840); test: Inhibition of GSK3alpha at 28 uM by luciferase fragment complementation assay
# Chain of Glycogen synthase kinase-3 alpha (Homo sapiens) (P49840 2-483 limits assumed): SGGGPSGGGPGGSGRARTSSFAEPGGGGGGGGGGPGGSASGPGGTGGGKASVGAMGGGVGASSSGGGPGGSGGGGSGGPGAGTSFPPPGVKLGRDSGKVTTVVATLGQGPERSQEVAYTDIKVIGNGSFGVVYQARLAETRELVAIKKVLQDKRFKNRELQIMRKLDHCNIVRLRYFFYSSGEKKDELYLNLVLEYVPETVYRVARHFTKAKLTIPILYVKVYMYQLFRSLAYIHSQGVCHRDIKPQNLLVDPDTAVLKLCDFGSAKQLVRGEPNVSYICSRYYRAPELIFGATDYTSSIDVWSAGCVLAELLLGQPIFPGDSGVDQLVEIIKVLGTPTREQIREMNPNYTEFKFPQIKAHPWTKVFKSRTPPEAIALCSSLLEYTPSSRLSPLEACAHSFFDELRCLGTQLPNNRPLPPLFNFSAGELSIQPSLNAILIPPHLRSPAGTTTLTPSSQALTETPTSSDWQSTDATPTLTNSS
# [11] = biological target: Mitogen-activated protein kinase 1 (Homo sapiens) (UniProt P28482); test: Inhibition of MAPK1 at 28 uM by luciferase fragment complementation assay
# Chain of Mitogen-activated protein kinase 1 (Homo sapiens) (P28482 whole entry, the tested form may be a part): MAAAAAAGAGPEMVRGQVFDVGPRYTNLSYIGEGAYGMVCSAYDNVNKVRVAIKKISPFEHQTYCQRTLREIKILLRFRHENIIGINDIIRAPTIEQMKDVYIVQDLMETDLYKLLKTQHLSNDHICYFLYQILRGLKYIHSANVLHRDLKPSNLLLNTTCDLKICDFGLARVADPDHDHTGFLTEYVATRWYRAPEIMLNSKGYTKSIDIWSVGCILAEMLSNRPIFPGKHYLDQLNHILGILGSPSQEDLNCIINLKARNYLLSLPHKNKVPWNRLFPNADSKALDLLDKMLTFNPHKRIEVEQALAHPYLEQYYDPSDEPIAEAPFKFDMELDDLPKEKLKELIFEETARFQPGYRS
smiles,measurement,setting,value
CCOc1ccc(OCC(O)CN(C)Cc2c(C)nn(Cc3ccccc3Cl)c2C)cc1 (racemic),inhibition,[1],50%
same,inhibition,[2],Active
same,IC50,[3],111 µM
same,inhibition,[3],Dose-dependent effect
same,IC50,[4],316 µM
same,inhibition,[4],Dose-dependent effect
same,inhibition,[5],≤ 27%
same,inhibition,[6],≤ 27%
same,inhibition,[7],≤ 27%
same,logD,[8],3.36
same,inhibition,[9],43%
same,inhibition,[10],≤ 27%
same,inhibition,[11],≤ 27%
